≈ marks a conversion by molar mass, not a printed value.
Columns and labels:
[1] = tested on: Mycolicibacterium smegmatis; assay: Potentiation of Cefoxitin-induced antibacterial activity against Mycobacterium smegmatis mc2 155 ATCC 700084 assessed as fold reduction in Cefoxitin MIC at 30 uM incubated for 48 hrs by alamarblue dye based broth microdilution method; type: functional
In short: (§1)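 Inoculum from 48 h cultures set to 5 x 10^5 CFU/mL in 7H9 + ADC and pre-dosed with compound from DMSO stock at fixed concentration. β-lactam two-fold serially diluted from top concentration, with an antibiotic-only control series. Stationary 37 °C for 48 h, then alamarBlue for 8 h. MIC is the lowest blue (non-viable) well. Fold reduction is relative to the antibiotic-only MIC. Duplicates, at least two repeats.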

[2] = tested on: Mycolicibacterium smegmatis; assay: Antibiofilm activity against Mycobacterium smegmatis mc2 155 ATCC 700084 assessed as inhibition of biofilm formation measured after 24 hrs by crystal violet reporter assay; type: functional, organism-based; conditions: MC2 155 ATCC 700084, 24 h
[3] = tested on: Mycolicibacterium smegmatis; assay: Potentiation of Ampicillin-induced antibacterial activity against Mycobacterium smegmatis mc2 155 ATCC 700084 assessed as Ampicillin MIC at 30 uM incubated for 48 hrs by alamarblue dye based broth microdilution method (reference value: 128 ug/ml); type: functional; in short: as §1
[4] = tested on: Mycolicibacterium smegmatis; assay: Potentiation of Cefotaxime-induced antibacterial activity against Mycobacterium smegmatis mc2 155 ATCC 700084 assessed as fold reduction in Cefotaxime MIC at 30 uM incubated for 48 hrs by alamarblue dye based broth microdilution method; type: functional; in short: as §1
[5] = tested on: Mycolicibacterium smegmatis; assay: Potentiation of Ceftazidime-induced antibacterial activity against Mycobacterium smegmatis mc2 155 ATCC 700084 assessed as Ceftazidime MIC at 30 uM incubated for 48 hrs by alamarblue dye based broth microdilution method (reference value: 512 ug/ml); type: functional; in short: as §1
[6] = Hemolytic activity in sheep RBC assessed as hemolysis at 500 uM measured after 1 hr by UV spectrometer analysis; type: ADME, cell-based, Ovis aries, Erythrocyte; conditions: sheep red blood cells (erythrocytes), read-out: Activity
In short: (§2)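 Mechanically defibrinated sheep blood was centrifuged, and the cells were washed and resuspended in PBS three times, then diluted 10-fold. Compound was added from DMSO stock. Controls were 1% Triton X (100% lysis) and PBS (zero lysis). Samples were incubated 1 h at 37 °C with shaking at 200 rpm, then centrifuged. Supernatant was diluted 40-fold in distilled water and read at A540. Run in duplicate, repeated at least twice.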

[7] = tested on: Mycolicibacterium smegmatis; assay: Antibacterial activity against Mycobacterium smegmatis mc2 155 ATCC 700084 assessed as inhibition of bacterial growth incubated for 48 hrs by alamarblue dye based broth microdilution method; type: functional
In short: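 Inoculum from 48 h cultures set to 5 x 10^5 CFU/mL in 7H9 + ADC. Compound in DMSO two-fold serially diluted from 200 µM top concentration. Stationary 37 °C for 48 h, then alamarBlue for 8 h at 37 °C. MIC is the lowest concentration with no viable bacteria (blue, not pink). Duplicate wells, at least two independent repeats.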

[8] = tested on: Mycolicibacterium smegmatis; assay: Potentiation of Ceftazidime-induced antibacterial activity against Mycobacterium smegmatis mc2 155 ATCC 700084 assessed as fold reduction in Ceftazidime MIC at 30 uM incubated for 48 hrs by alamarblue dye based broth microdilution method; type: functional; in short: as §1
[9] = tested on: Mycolicibacterium smegmatis; assay: Potentiation of Cefotaxime-induced antibacterial activity against Mycobacterium smegmatis mc2 155 ATCC 700084 assessed as Cefotaxime MIC at 30 uM incubated for 48 hrs by alamarblue dye based broth microdilution method (reference value: 128 ug/ml); type: functional; in short: as §1
[10] = tested on: Mycolicibacterium smegmatis; assay: Antibiofilm activity against Mycobacterium smegmatis mc2 155 ATCC 700084 assessed as dispersion of preformed biofilms measured after 24 hrs by crystal violet reporter assay; type: functional, organism-based; conditions: MC2 155 ATCC 700084, 24 h
In short: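 Cultures (48 h) diluted to 0.01 in M9 minimal salts with glucose, MgSO4 and CaCl2 in PVC plates. Biofilm grown stationary at 37 °C for 48 h, washed, then fresh medium with compound added for 24 h at 37 °C. Stained with 0.1% crystal violet 30 min, solubilised in 95% ethanol, OD540 read. Media blanks subtracted. Dispersion calculated against untreated biofilm wells. At least three repeats.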

[11] = Hemolytic activity in sheep RBC assessed as hemolysis at 200 uM measured after 1 hr by UV spectrometer analysis; type: ADME, cell-based, Ovis aries, Erythrocyte; conditions: sheep red blood cells (erythrocytes), read-out: Activity; in short: as §2
[12] = tested on: Mycolicibacterium smegmatis; assay: Potentiation of oxacillin-induced antibacterial activity against Mycobacterium smegmatis mc2 155 ATCC 700084 assessed as fold reduction in oxacillin MIC at 30 uM incubated for 48 hrs by alamarblue dye based broth microdilution method; type: functional; in short: as §1
[13] = tested on: Mycolicibacterium smegmatis; assay: Potentiation of Cefoxitin-induced antibacterial activity against Mycobacterium smegmatis mc2 155 ATCC 700084 assessed as Cefoxitin MIC at 30 uM incubated for 48 hrs by alamarblue dye based broth microdilution method (reference value: 16 ug/ml); type: functional; in short: as §1
[14] = tested on: Mycolicibacterium smegmatis; assay: Potentiation of Oxacillin-induced antibacterial activity against Mycobacterium smegmatis mc2 155 ATCC 700084 assessed as Oxacillin MIC at 30 uM incubated for 48 hrs by alamarblue dye based broth microdilution method (Rvb =512 ug/ml); type: functional; in short: as §1
[15] = tested on: Mycolicibacterium smegmatis; assay: Potentiation of Ampicillin-induced antibacterial activity against Mycobacterium smegmatis mc2 155 ATCC 700084 assessed as fold reduction in Ampicillin MIC at 30 uM incubated for 48 hrs by alamarblue dye based broth microdilution method; type: functional; in short: as §1

Nc1nc(-c2c[nH]c3cc(Br)ccc23)c[nH]1
fold change (FC) [1]: 0
IC50 [2]: 7.5 µM
MIC [3]: 128 µg/mL
fold change (FC) [4]: 0
MIC [5]: 128 µg/mL
hemolysis at 1 h, 500 µM [6]: 14%
MIC [7]: 100 µM (≈ 27.7 µg/mL)
fold change (FC) [8]: 4
MIC [9]: 128 µg/mL
EC50 [10]: 27.9 µM
hemolysis at 1 h, 200 µM [11]: 7%
fold change (FC) [12]: 0
MIC [13]: 16 µg/mL
MIC [14]: 512 µg/mL
fold change (FC) [15]: 0
